Source: ChEMBL document CHEMBL1127362, “Synthesis and pharmacological evaluation of isoindolo[1,2-b]quinazolinone and isoindolo[2,1-a]benzimidazole derivatives related to the antitumor agent batracylin” (J Med Chem, 1994)

Columns and labels:
CCRF-CEM = assay: Tested for the inhibitory activity against CCRF CEM T- cell leukemia cells; assay type: functional, cell-based; details: Homo sapiens
Outline: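 MTT microtiter tetrazolium assay; CCRF CEM cells seeded at 30 000 cells/well and allowed to attach. Each dose tested in four replicate plates, each with eight DMSO-only control wells.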

Rattus norvegicus = species: Rattus norvegicus; assay: Nuclear count minus the highest cytoplasmic count determined in rat hepatocytes for each cell; assay type: functional, Hepatocyte
Outline: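 Hepatocytes isolated from F-344 rats (220–300 g), ~5 × 10⁶ cells seeded on coverslips; after 2 h washed, refed with serum-free Williams medium E and exposed together to 10 μCi/mL tritiated thymidine (50–90 Ci/mmol) plus compound in DMSO. Autoradiography after 18–20 h; 20 cells counted per slide, triplicate per concentration, mean ± SD of two experiments. Positive requires net grains >0 with dose response.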

[1] = test system: DNA topoisomerase II (Bos taurus); assay: Relative potency to cause 90% of topoisomerase II-mediated cleavage of liner 8.4-kb YEPG DNA

SMILES	IC50 (CCRF-CEM)	Net grain counts (Rattus norvegicus)	Relative activity [1]
Nc1ccc2nc3n(c2c1)C(=O)c1ccccc1-3	> 200 µM	-4.4	0
Cc1cccc2nc3n(c12)C(=O)c1ccccc1-3	> 200 µM	-3.7	0
Cc1cccc(N2C(=O)c3ccccc3C2=O)c1[N+](=O)[O-]	> 200 µM	-4.1	0
O=C1c2ccccc2-c2nc3ccc(O)cc3n21	> 200 µM		0
O=C1c2ccccc2-c2nc3ccccc3n21	68 µM	-7.4	0
COc1ccc2nc3n(c2c1)C(=O)c1ccccc1-3	> 200 µM	-3.6	0
COc1cc([C@@H]2c3cc4c(cc3[C@@H](O[C@@H]3O[C@@H]5CO[C@@H](C)O[C@H]5[C@H](O)[C@H]3O)[C@H]3COC(=O)[C@H]23)OCO4)cc(OC)c1O [ETOPOSIDE]	0.002 µM	-7.5	
COc1ccc(N)c(N2C(=O)c3ccccc3C2=O)c1	> 200 µM	-8.9	0
O=C1c2ccccc2C2=Nc3ccc([N+](=O)[O-])cc3CN12	> 150 µM	10.5	0
O=C1c2ccccc2-c2nc3ccncc3n21	> 200 µM	-10.5	0
O=C1c2ccccc2C2=Nc3ccccc3CN12	60 µM	-4.5	1
Nc1ccc2c(c1)CN1C(=O)c3ccccc3C1=N2 [DANIQUIDONE]	14 µM	93.1	
Cc1cccc2c1nc1n2C(=O)c2ccccc2-1	> 200 µM	-3.5	0
Cc1cccc(N)c1N1C(=O)c2ccccc2C1=O	71 µM	-8.7	0
O=C1c2ccccc2C2=Nc3ccncc3CN12	102 µM	-5.2	0.1
